Results taken from ChEMBL document CHEMBL1255483, “Intra- and extracellular activities of dicloxacillin against Staphylococcus aureus in vivo and in vitro” (Antimicrob Agents Chemother, 2010).
In brackets after ≈: the same amount, converted by molar mass. Activity calls are given as the source filed them. No cut-off for these calls is given here.

How the values were obtained:
[1] = tested on: Staphylococcus aureus; test: Bacteriostatic activity against Staphylococcus aureus E19977 after 24 hrs; format: functional
Outline: (§1)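 Extracellular broth time- and concentration-kill test. The inoculum was ~10⁶ CFU/ml, exposed to a wide range of DCX concentrations, with CFU counted after 5 and 24 h. The read-out was Δlog CFU/ml versus time zero (mean ± SD, n = 3). A sigmoidal fit with slope 1 gave Emax and EC50. Cstatic was read by graphical interpolation as the concentration giving no change from the inoculum.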

[2] = tested on: Staphylococcus aureus; test: Antimicrobial activity against Staphylococcus aureus E19977 after 24 hrs; format: functional, organism-based; conditions: E19977, 24 h; outline: as §1
[3] = tested on: Staphylococcus aureus; test: Antimicrobial activity against Staphylococcus aureus ATCC 25923 infected in human THP-1 cells after 24 hrs; format: functional, organism-based; conditions: ATCC 25923, THP-1, 24 h
Outline: (§2)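 Human THP-1 macrophages were infected with opsonized S. aureus at 4 bacteria per macrophage for 45 min. Non-phagocytized bacteria were removed by washing and a brief incubation in PBS with gentamicin 50 mg/liter. Cells were then incubated up to 24 h with DCX over a wide range of extracellular concentrations. The read-out was Δlog CFU per mg cell protein versus time zero (n = 3), with sigmoidal fitting and Cstatic by interpolation.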

[4] = tested on: Staphylococcus aureus; test: Antimicrobial activity against Staphylococcus aureus E19977 infected in human THP-1 cells after 24 hrs; format: functional, organism-based; conditions: E19977, THP-1, 24 h; outline: as §2
[5] = tested on: Staphylococcus aureus; test: Bactericidal activity against Staphylococcus aureus E19977 assessed as log reduction in bacterial count at 100 times MIC after 24 hrs by time-kill assay; format: functional
Outline: (§3)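 Broth time-kill: MSSA at 10⁶ CFU/ml exposed to a wide range of dicloxacillin concentrations. CFU counted after 5 and 24 h and expressed as change in log₁₀ CFU/ml from time zero. Multiples refer to the MIC by CLSI microdilution at pH 7.4. n = 3.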

[6] = tested on: Staphylococcus aureus; test: Bactericidal activity against Staphylococcus aureus E19977 assessed as log reduction in bacterial count at 10 times MIC after 5 hrs by time-kill assay; format: functional; outline: as §3
[7] = tested on: Staphylococcus aureus; test: Bactericidal activity against Staphylococcus aureus E19977 assessed as log reduction in bacterial count at MIC after 5 hrs by time-kill assay; format: functional; outline: as §3
[8] = tested on: Staphylococcus aureus; test: Bactericidal activity against Staphylococcus aureus ATCC 25923 assessed as log reduction in bacterial count at MIC after 5 hrs by time-kill assay; format: functional; outline: as §3
[9] = tested on: THP-1; test: Cytotoxicity against human THP1 cells at 500 mg/L after 24 hrs by trypan blue exclusion method; format: cell-based; conditions: thp-1, 24 h
Outline: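 THP-1 macrophage viability was checked by trypan blue exclusion after 24 h of exposure to DCX at concentrations up to 500 mg/liter.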

[10] = tested on: Staphylococcus aureus; test: Bactericidal activity against Staphylococcus aureus E19977 infected in human THP1 cells assessed as log reduction in bacterial count at 100 times MIC after 24 hrs by time-kill assay; format: functional, THP-1
Outline: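 Intracellular model in THP-1 macrophages: opsonized S. aureus was added at 4 bacteria per macrophage for 45 min. Non-phagocytized bacteria were removed by washing and brief PBS incubation with gentamicin (50 mg/liter). Cells were then incubated up to 24 h with a wide range of extracellular dicloxacillin concentrations. Result is change in log₁₀ CFU per mg cell protein from time zero. n = 3.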

[11] = Cmax in NMRI mouse at 60 mg/kg, sc; format: ADME, organism-based; design: dose 60 mg/kg, route subcutaneous; conditions: in vivo
Outline: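 Single subcutaneous dicloxacillin doses were given to NMRI mice. EDTA plasma was assayed by microbiological bioassay with S. lutea ATCC 9391 (detection limit 1.5 mg/liter, linear to 100 mg/liter, CV ~5%). Cmax was obtained by noncompartmental analysis.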

[12] = Cmax in NMRI mouse at 1200 mg/kg, sc; format: ADME, organism-based; design: dose 1200 mg/kg, route subcutaneous; conditions: in vivo
[13] = Half-life in NMRI mouse at 60 mg/kg, sc; format: ADME, organism-based; design: dose 60 mg/kg, route subcutaneous; conditions: in vivo
Outline: (§4)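 Single subcutaneous DCX doses given to NMRI mice. Blood was collected into EDTA tubes, and plasma drug was assayed by microbiological bioassay with S. lutea ATCC 9391 (detection limit 1.5 mg/liter, linear to 100 mg/liter). Values came from noncompartmental analysis. Terminal half-life was fitted monoexponentially to the last four time points. AUC24 combined the trapezoidal rule over mean points with exact integration of the fitted curve extrapolated to 24 h.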

[14] = Half-life in NMRI mouse at 300 mg/kg, sc; format: ADME, organism-based; design: dose 300 mg/kg, route subcutaneous; conditions: in vivo; outline: as §4
[15] = Ratio of fAUC (24 hrs) in NMRI mouse at 400 mg/kg administered every 12 hrs to MIC for Staphylococcus aureus E19977; format: functional
Outline: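 Modeled free AUC over 24 h divided by the MIC, not measured directly. Single subcutaneous DCX doses were given to NMRI mice, and plasma was assayed by S. lutea bioassay. Noncompartmental analysis used trapezoidal mean points plus a fitted monoexponential extrapolated to 24 h. Free fraction came from a square-root fit to plasma ultrafiltration binding (10–400 mg/liter spike, 1 h, 37°C). The MIC was measured by broth microdilution at pH 7.4.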

[16] = Ratio of fCmax in NMRI mouse at 80 mg/kg administered every 8 hrs to MIC for Staphylococcus aureus E19977; format: functional
Outline: (§5)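 Free Cmax/MIC was modelled, not measured. Single-dose subcutaneous plasma curves from NMRI mice were projected to the multiple-dose regimens. Free fraction came from a square-root fit of unbound fraction versus total concentration. Binding was measured by ultrafiltration of mouse plasma spiked with 10–400 mg/liter and held 1 h at 37°C. MIC was for strain E19977.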

[17] = Ratio of fCmax in NMRI mouse at 240 mg/kg administered every 6 hrs to MIC for Staphylococcus aureus E19977; format: functional; outline: as §5
[18] = Ratio of fCmax in NMRI mouse at 120 mg/kg administered every 6 hrs to MIC for Staphylococcus aureus E19977; format: functional; outline: as §5
[19] = organism: Mus musculus; test: Protein binding in NMRI mouse at 30 mg/l by ultrafiltration; format: ADME, organism-based; conditions: in vivo
Outline: (§6)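 Plasma binding was measured by ultrafiltration. EDTA blood from healthy mice, or from NMRI mice infected intraperitoneally for 6 h with E19977, was spiked with DCX at 10–400 mg/liter, with PBS controls. Samples were held 1 h at 37°C, then centrifuged through 30-kDa filters at 3,000 × g for 8 min at 37°C. Total and filtrate drug were measured by S. lutea bioassay.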

[20] = organism: Mus musculus; test: Protein binding in NMRI mouse infected with Staphylococcus aureus E19977 at 30 mg/l by ultrafiltration; format: ADME, organism-based; conditions: in vivo; outline: as §6
[21] = organism: Mus musculus; test: Protein binding in NMRI mouse infected with Staphylococcus aureus E19977 at 10 mg/l by ultrafiltration; format: ADME, organism-based; conditions: in vivo; outline: as §6
[22] = fT>MIC in Staphylococcus aureus E19977 infected NMRI mouse at 30 mg/kg administered every 2 hrs; format: functional
Outline: (§7)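 Calculated percentage of 24 h at steady state that free plasma DCX exceeds the strain MIC (microdilution, pH 7.4). Concentrations were simulated from single subcutaneous dose plasma curves in NMRI mice (S. lutea bioassay), adjusted with a square-root model of concentration-dependent free fraction from ultrafiltration. The regimen was dosed subcutaneously in mice infected intraperitoneally with 10^7.4 CFU, and peritoneal CFU were read after 24 h of therapy.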

[23] = fT>MIC in Staphylococcus aureus E19977 infected NMRI mouse at 160 mg/kg administered every 3 hrs; format: functional; outline: as §7
[24] = tested on: Staphylococcus aureus; test: Bacteriostatic activity against Staphylococcus aureus ATCC 25923 infected in human THP-1 cells at compound MIC after 24 hrs; format: functional, organism-based; outline: as §2
[25] = tested on: Staphylococcus aureus; test: Bacteriostatic activity against Staphylococcus aureus E19977 infected in human THP-1 cells at 100 times MIC after 5 hrs; format: functional, organism-based; outline: as §2

EC50 [2]: 0.5 µg/mL (≈ 1.06 µM)
EC50 [3]: 0.04 µg/mL (≈ 0.085 µM)
EC50 [4]: 0.31 µg/mL (≈ 0.659 µM)
Cmax [11]: 90.1 µg/mL
Cmax [12]: 222 µg/mL
half-life [13]: 25 min
half-life [14]: 30 min
fAUC/MIC [15]: 644.84 h
Activity [19]: 91.5%
Activity [20]: 91.9%
Activity [21]: 93.6%
fT>MIC [22]: 45.83%
fT>MIC [23]: 96.11%
SMILES: Cc1onc(-c2c(Cl)cccc2Cl)c1C(=O)N[C@@H]1C(=O)N2[C@@H]1SC(C)(C)[C@@H]2C(=O)O [DICLOXACILLIN]
Activity [1]: 0.43 mg/L
FC [5]: 3
FC [6]: <1
FC [7]: <1
FC [8]: <1
Activity [9]: Non-toxic
FC [10]: <1
Ratio [16]: 30.64
Ratio [17]: 136.18
Ratio [18]: 61.6
Activity [24]: Active
Activity [25]: Active
